The values below come from paper PMC6410374 (Biomaterials science, 2019).

The subject of data set [1] is IgG^800. The data set can be described thus: In vivo IgG^800 retention in mouse footpads. Set-up: species or system C57BL/6 mice. The method, boiled down:
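Female C57BL/6 mice, 8–12 weeks old, under isoflurane (5% induction, 3% maintenance). Fluorescent IgG800 premixed with peptide coacervate or EAK was injected subcutaneously into one footpad (28G needle) without hair removal. Imaged before injection and every two days with near-infrared imaging at 255 μm resolution. Injection-site ROI was normalized to a non-injected background ROI; the 5-min signal was set as 100% (0.065 μg/μl). Ex vivo scans were taken at 800 channel.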

In data set [2] the target is fluorescein-labeled rabbit polyclonal IgG (Oryctolagus cuniculus, UniProt P01870). The data set can be described thus: Microplate-based titration of IgG against Z15_EAK/EAK coacervate. The class given is binding. The following applies: constant concentration of EAK; data not shown.
The nature of data set [3]: Congo red absorbance / fibrillization. The class given is physicochemical. The following applies: EAK: upon exposure to high ionic strengths. The essentials:
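Congo red (1×, diluted from 10X stock in PBS) incubated with peptide for at least 1 h. Absorbance scanned across 400–600 nm on a microplate reader with 0 ms settle time. Peak position and shift read from spectra, with repeat scans over time.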

Data set [4] relates to humans. The following applies: very low doses; idiosyncratic thrombocytopenia purpura; ref [13]; cited from earlier work.
Data set [5] relates to CD8 T cells from humans exposed to the human polyomavirus 2 protein. The following applies: T cells of patients exposed to the virus; HLA-A*0201; ref [35]; cited from earlier work.
The target in data set [6] is IgG. The following applies: read-out: binding constant for IgG; ref [20]; cited from earlier work.

fluorescein-labeled rabbit polyclonal IgG, sequence (P01870 101-323 limits assumed): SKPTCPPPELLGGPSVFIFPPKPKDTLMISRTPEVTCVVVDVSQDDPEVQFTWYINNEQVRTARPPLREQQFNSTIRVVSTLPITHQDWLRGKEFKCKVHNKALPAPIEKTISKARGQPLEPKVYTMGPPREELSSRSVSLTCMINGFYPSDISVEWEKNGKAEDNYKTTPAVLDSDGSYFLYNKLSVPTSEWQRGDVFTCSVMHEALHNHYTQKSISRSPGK

With AEAEAKAKAEAEAKAK, the “IgG^800 retained in footpad” value in data set [1] (after 4 days, 5 min signal = 100%) is 8%. Also, the “antibody in draining lymph node” value in data set [1] (footpad injection, day 28) is on record as “found in the draining lymph node”. In addition, in data set [2], the “affinity constants of IgG titrated against EAK” value is listed as “ambiguous affinity constants”. Moreover, the fibril formation kinetics result in data set [3] was “almost instantaneously”.

For the substance “PRTX-100: Highly purified SpA developed as a therapeutic for idiosyncratic thrombocytopenia purpura”, in data set [4], the “safety in phase-I clinical trials” value is reported as “safe”.

For RIPLPNLNEDLTCGN, in data set [5], the “T cell recall in vitro” value is reported as “recalled in vitro”.

“SpA: 42-kDa protein consisting of five homologous Fc-binding domains (E, D, A, B and C)”: the Kd in data set [6] is around 20 nM.
